This note sets out measurements from ChEMBL document CHEMBL3813670, “Unique Polybrominated Hydrocarbons from the Australian Endemic Red Alga Ptilonia australasica” (J Nat Prod, 2016).

Calls of active or inactive are those of the source. The calls are words filed in the database; no cut-off is given here.

Experiment [1] can be described thus: Cell cycle arrest in human PC3 cells assessed as accumulation at G2/M phase at 1.3 uM after 24 hrs by propidium iodide staining based flow cytometry (reference value: 22.2 +/- 0.4%). Format: functional. Conditions: PC-3. The procedure, abridged:
(§1)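 PC3 cells exposed to compound at various concentrations for 24 h, then harvested, rinsed in ice-cold PBS and fixed in 70% alcohol at −20 °C for 16 h. After a second cold PBS wash, cells were held 20 min at room temperature in 1 mL containing 0.1% Triton X-100, 0.2 mg RNase A and 2 μL PI (1 mg/mL). DNA content was read by flow cytometry.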
A general note: Flow cytometry measures light scatter and fluorescence of single cells or particles in a stream.

Experiment [2] is described as follows: Cell cycle arrest in human PC3 cells assessed as accumulation at G0/G1 phase at 4 uM after 24 hrs by propidium iodide staining based flow cytometry (reference value: 62.5 +/- […]%). Format: functional. Conditions: PC-3.
Experiment [3] can be described thus: Cell cycle arrest in human PC3 cells assessed as accumulation at S phase at 4 uM after 24 hrs by propidium iodide staining based flow cytometry (reference value: 15.3 +/- 3.1%). The note with it: PC-3. Format: functional. Put shortly:
as §1

Experiment [4] can be described thus: Cell cycle arrest in human PC3 cells assessed as accumulation at G2/M phase at 4 uM after 24 hrs by propidium iodide staining based flow cytometry (reference value: 22.2 +/- 0.4%). Format: functional. Conditions: PC-3. Put shortly:
as §1

Experiment [5] can be described thus: Cytotoxicity against human PC3 cells assessed as growth inhibition after 72 hrs by Alamar blue assay. Format: functional, cell-based. Conditions: PC-3, 72 h. In general terms: Alamar Blue is a resazurin reagent that responds to reducing activity.
The nature of experiment [6]: Cell cycle arrest in human PC3 cells assessed as accumulation at G0/G1 phase at 0.4 uM after 24 hrs by propidium iodide staining based flow cytometry (reference value: 55.6 to 62.5%). The note with it: PC-3. Format: functional. The procedure, abridged: as §1
The nature of experiment [7]: Cell cycle arrest in human PC3 cells assessed as accumulation at S phase at 0.4 uM after 24 hrs by propidium iodide staining based flow cytometry (reference value: 15.3 to 25.8%). Format: functional. Conditions: PC-3. Put shortly:
as §1

The nature of experiment [8]: Cell cycle arrest in human PC3 cells assessed as accumulation at G2/M phase at 0.4 uM after 24 hrs by propidium iodide staining based flow cytometry (reference value: 18.7 to 22.2%). Format: functional. The note with it: PC-3. Put shortly:
as §1

A short description of experiment [9]: Cell cycle arrest in human PC3 cells assessed as accumulation at G0/G1 phase at 1.3 uM after 24 hrs by propidium iodide staining based flow cytometry (reference value: 62.5 +/- […]%). Format: functional. Conditions: PC-3.
Experiment [10] is described as follows: Cell cycle arrest in human PC3 cells assessed as accumulation at S phase at 1.3 uM after 24 hrs by propidium iodide staining based flow cytometry (reference value: 15.3 +/- 3.1%). Format: functional. Conditions: PC-3. Put shortly:
as §1

The next experiment concerns PC-3. Description: Cytotoxicity against human PC3 cells assessed as growth inhibition at 80 uM after 72 hrs by Alamar blue assay. Format: functional, cell-based.
Experiment [11] in a line: Cell cycle arrest in human PC3 cells assessed as accumulation at G0/G1 phase at 0.04 uM after 24 hrs by propidium iodide staining based flow cytometry (reference value: 55.6 +/- 1.4%). Format: functional. Conditions: PC-3. Put shortly:
as §1

The nature of experiment [12]: Cell cycle arrest in human PC3 cells assessed as accumulation at S phase at 0.04 uM after 24 hrs by propidium iodide staining based flow cytometry (reference value: 25.8 +/- 0.7%). The note with it: PC-3. Format: functional. Put shortly:
as §1

Experiment [13] in a line: Cell cycle arrest in human PC3 cells assessed as accumulation at G2/M phase at 0.04 uM after 24 hrs by propidium iodide staining based flow cytometry (reference value: 18.7 +/- 0.7%). Format: functional. The note with it: PC-3. Put shortly:
as §1

Experiment [14] can be described thus: Cell cycle arrest in human PC3 cells assessed as accumulation at G0/G1 phase at 0.13 uM after 24 hrs by propidium iodide staining based flow cytometry (reference value: 55.6 +/- 1.4%). Format: functional. The note with it: PC-3. Put shortly:
as §1

Experiment [15] can be described thus: Cell cycle arrest in human PC3 cells assessed as accumulation at S phase at 0.13 uM after 24 hrs by propidium iodide staining based flow cytometry (reference value: 25.8 +/- 0.7%). Conditions: PC-3. Format: functional. The procedure, abridged: as §1
A short description of experiment [16]: Cell cycle arrest in human PC3 cells assessed as accumulation at G2/M phase at 0.13 uM after 24 hrs by propidium iodide staining based flow cytometry (reference value: 18.7 +/- 0.7%). Format: functional. The note with it: PC-3. The procedure, abridged: as §1

On to `Cc1oc(C(Br)=C(Br)Br)cc(=O)c1O`, for which the Activity in [1] was 5.8%; in experiment [2], 73.3%; in [3], 23.8%; in experiment [4] it was 2.9%; in experiment [6], 63.7%; in experiment [7], 18.2%. Moreover, the Activity turned out to be 18.1% in [8], 72.7% in experiment [9] and 21.5% in experiment [10]. Besides, the IC50 (as a rule, the concentration needed to halve the response being measured) in experiment [5] amounted to 10 µM.

`CC(=O)O[C@H]1C(=O)[C@@]2(C)[C@H]([C@H](OC(=O)c3ccccc3)[C@]3(O)C[C@H](OC(=O)[C@H](O)[C@@H](NC(=O)c4ccccc4)c4ccccc4)C(C)=C1C3(C)C)[C@]1(OC(C)=O)CO[C@@H]1C[C@@H]2O` [PACLITAXEL]: the IC50 in experiment [5] is 0.002 µM.

Take `CC(=O)O[C@@H](C(Br)=C(Br)Br)C(Br)Br`: the inhibition entry in the experiment with PC-3 is “inactive”.

As for `CC[C@@]1(O)C(Br)=C(Br)C(=O)C1=C(Br)Br`, the IC50 in experiment [5] came to 0.44 µM. For the same compound, the Activity in experiment [11] worked out at 63.3%; in experiment [12], 18.1%; in experiment [13], 13.6%; in [14], 75%; in experiment [15] it was 13.8%; in experiment [16] it was 11.2%. Moreover, the Activity in experiment [6] turned out to be 88.4%; in experiment [7] it was 11.5%; in experiment [8] it was 0.1%.
